Data from ChEMBL document CHEMBL5724801, “EUbOPEN Chemogenomics Library - Multiplex” (2024).
Values joined by “and” are separate entries in the source; they are usually repeats but may differ in a detail not shown here. Identical values can stand only once.

Tested on: U2OS
Assay: Multiplex assay against U2OS
Type: toxicity, cell-based
Conditions: human
How it was run: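 With compound added, live cells were imaged on a CQ1 microscope at 37°C and 5% CO2; staining with Hoechst33342, BioTracker Green Microtubule Cytoskeleton Dye, MitoTracker Red and Annexin V Alexa Fluor 680 had been done at seeding. The CellPathfinder machine-learning gating scheme split cells into Hoechst high-intensity objects or normal cells, normal cells into healthy, pyknosed or fragmented nuclei, and pyknosed cells into mitotic or apoptotic. The tubulin, mitochondrial-mass and membrane-permeability phenotypes are per cents of healthy-nucleus cells.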

[1] = 12 h, 1 µM, compound concentration 1 uM
[2] = 12 h, 10 µM, compound concentration 10 uM
[3] = 24 h, 1 µM, compound concentration 1 uM
[4] = 24 h, 10 µM, compound concentration 10 uM
[5] = 48 h, 1 µM, compound concentration 1 uM
[6] = 48 h, 10 µM, compound concentration 10 uM

**Q.** Which “Population Apoptotic (%)” value [1] does the source give for `O=C(Nc1cc(C(F)(F)F)cc(C(F)(F)F)c1)c1cc(Cl)ccc1O` [IMD-0354] here?
**A.** 56.25% and 45.83%

**Q.** And the “Population Fragmented Nuclei (%)” value [1]?
**A.** 0.73% and 2.45%

**Q.** And the “Population Healthy Nuclei (%)” value [1]?
**A.** 91.46% and 82.82%

**Q.** And the “Population Hoechst High Intensity Objects (%)” value [1]?
**A.** 0.24% and 0.61%

**Q.** What about the “Population Membrane Permeable-Phenotype (%)” value [1] of the same compound?
**A.** 0.27% and 2.22%

**Q.** What about the “Population Mitochondria Different-Phenotype (%)” value [1] of the same compound?
**A.** 0% and 7.41%

**Q.** And the “Population Mitotic Cells (%)” value [1]?
**A.** 43.75% and 54.17%

**Q.** And the “Population Normal (%)” value [1]?
**A.** 99.76% and 99.39%

**Q.** And the “Population Pyknosed Nuclei (%)” value [1]?
**A.** 7.8% and 14.72%

**Q.** What about the “Population Tubulin-Different-Phenotype (%)” value [1] of the same compound?
**A.** 0.27% and 0.74%

**Q.** What about the “Total Cell Count” value [1] of the same compound?
**A.** 411 and 164

**Q.** And the “Population Apoptotic (%)” value [2]?
**A.** 45.45% and 65%

**Q.** And the “Population Fragmented Nuclei (%)” value [2]?
**A.** 2.48% and 9.2%

**Q.** What about the “Population Healthy Nuclei (%)” value [2] of the same compound?
**A.** 87.61% and 79.31%

**Q.** What about the “Population Hoechst High Intensity Objects (%)” value [2] of the same compound?
**A.** 0%

**Q.** What about the “Population Membrane Permeable-Phenotype (%)” value [2] of the same compound?
**A.** 0% and 0.72%

**Q.** And the “Population Mitochondria Different-Phenotype (%)” value [2]?
**A.** 0% and 2.9%

**Q.** And the “Population Mitotic Cells (%)” value [2]?
**A.** 54.55% and 35%

**Q.** What about the “Population Normal (%)” value [2] of the same compound?
**A.** 100%

**Q.** What about the “Population Pyknosed Nuclei (%)” value [2] of the same compound?
**A.** 9.91% and 11.49%

**Q.** What about the “Population Tubulin-Different-Phenotype (%)” value [2] of the same compound?
**A.** 0.26% and 0%

**Q.** And the “Total Cell Count” value [2]?
**A.** 444 and 174

**Q.** What about the “Population Apoptotic (%)” value [3] of the same compound?
**A.** 40.91% and 57.69%

**Q.** What about the “Population Fragmented Nuclei (%)” value [3] of the same compound?
**A.** 1.32% and 3.81%

**Q.** What about the “Population Healthy Nuclei (%)” value [3] of the same compound?
**A.** 90.38% and 83.81%

**Q.** What about the “Population Hoechst High Intensity Objects (%)” value [3] of the same compound?
**A.** 0%

**Q.** What about the “Population Membrane Permeable-Phenotype (%)” value [3] of the same compound?
**A.** 0.21% and 1.7%

**Q.** What about the “Population Mitochondria Different-Phenotype (%)” value [3] of the same compound?
**A.** 0% and 8.52%

**Q.** And the “Population Mitotic Cells (%)” value [3]?
**A.** 59.09% and 42.31%

**Q.** And the “Population Normal (%)” value [3]?
**A.** 100%

**Q.** What about the “Population Pyknosed Nuclei (%)” value [3] of the same compound?
**A.** 8.3% and 12.38%

**Q.** And the “Population Tubulin-Different-Phenotype (%)” value [3]?
**A.** 0.42% and 0.57%

**Q.** What about the “Total Cell Count” value [3] of the same compound?
**A.** 530 and 210

**Q.** What about the “Population Apoptotic (%)” value [4] of the same compound?
**A.** 60.24% and 73.33%

**Q.** And the “Population Fragmented Nuclei (%)” value [4]?
**A.** 1.8% and 8.77%

**Q.** What about the “Population Healthy Nuclei (%)” value [4] of the same compound?
**A.** 79.5% and 73.68%

**Q.** And the “Population Hoechst High Intensity Objects (%)” value [4]?
**A.** 0%

**Q.** And the “Population Membrane Permeable-Phenotype (%)” value [4]?
**A.** 2.55% and 1.59%

**Q.** What about the “Population Mitochondria Different-Phenotype (%)” value [4] of the same compound?
**A.** 0% and 0.79%

**Q.** What about the “Population Mitotic Cells (%)” value [4] of the same compound?
**A.** 39.76% and 26.67%

**Q.** And the “Population Normal (%)” value [4]?
**A.** 100%

**Q.** What about the “Population Pyknosed Nuclei (%)” value [4] of the same compound?
**A.** 18.69% and 17.54%

**Q.** And the “Population Tubulin-Different-Phenotype (%)” value [4]?
**A.** 3.4% and 0%

**Q.** What about the “Total Cell Count” value [4] of the same compound?
**A.** 444 and 171

**Q.** What about the “Population Apoptotic (%)” value [5] of the same compound?
**A.** 46.15% and 44.44%

**Q.** And the “Population Fragmented Nuclei (%)” value [5]?
**A.** 2.37% and 2.99%

**Q.** What about the “Population Healthy Nuclei (%)” value [5] of the same compound?
**A.** 91.15% and 83.53%

**Q.** And the “Population Hoechst High Intensity Objects (%)” value [5]?
**A.** 0%

**Q.** And the “Population Membrane Permeable-Phenotype (%)” value [5]?
**A.** 0.68% and 0.36%

**Q.** And the “Population Mitochondria Different-Phenotype (%)” value [5]?
**A.** 0.14% and 3.58%

**Q.** And the “Population Mitotic Cells (%)” value [5]?
**A.** 53.85% and 55.56%

**Q.** What about the “Population Normal (%)” value [5] of the same compound?
**A.** 100%

**Q.** What about the “Population Pyknosed Nuclei (%)” value [5] of the same compound?
**A.** 6.48% and 13.47%

**Q.** What about the “Population Tubulin-Different-Phenotype (%)” value [5] of the same compound?
**A.** 1.23% and 0.36%

**Q.** What about the “Total Cell Count” value [5] of the same compound?
**A.** 802 and 334

**Q.** What about the “Population Apoptotic (%)” value [6] of the same compound?
**A.** 62.57% and 80.82%

**Q.** And the “Population Healthy Nuclei (%)” value [6]?
**A.** 51.4% and 35.44%

**Q.** And the “Population Hoechst High Intensity Objects (%)” value [6]?
**A.** 0% and 0.63%

**Q.** What about the “Population Membrane Permeable-Phenotype (%)” value [6] of the same compound?
**A.** 13.86% and 7.14%

**Q.** What about the “Population Mitochondria Different-Phenotype (%)” value [6] of the same compound?
**A.** 1.49% and 1.79%

**Q.** And the “Population Mitotic Cells (%)” value [6]?
**A.** 37.43% and 19.18%

**Q.** What about the “Population Normal (%)” value [6] of the same compound?
**A.** 100% and 99.37%

**Q.** And the “Population Pyknosed Nuclei (%)” value [6]?
**A.** 45.55% and 46.2%

**Q.** And the “Population Tubulin-Different-Phenotype (%)” value [6]?
**A.** 11.39% and 8.93%

**Q.** And the “Total Cell Count” value [6]?
**A.** 393 and 159
